# Measured values from ChEMBL document CHEMBL3232819, “Synthesis and biological evaluation of new pyrazolone-pyridazine conjugates as anti-inflammatory and analgesic agents” (Bioorg Med Chem, 2014).
# Legend:
# Mus musculus [1] = assay: Antiinflammatory activity in Swiss Albino mouse assessed as inhibition of carrageenan-induced paw edema at 25 mg/kg, po administered 30 mins before carrageenan challenge relative to vehicle-treated control; format: functional; set-up: scale not given: the % may be the effect or the level left
# Method in brief: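 Male Swiss albino mice, 25–32 g, six per group, given drug in 1% CMC orally 30 min before subplantar right hind paw injection of carrageenan (1% w/v in 0.9% saline, 0.05 mL/mouse). […] Mean ± SEM, one-way ANOVA/Bonferroni.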
# Mus musculus [2] = assay: Analgesic activity in Swiss Albino mouse assessed as inhibition of acetic acid-induced writhing at 25 mg/kg, po administered 30 mins before to acetic acid challenge measured for 15 mins relative to vehicle-treated control; format: functional; set-up: scale not given: the % may be the effect or the level left
# Method in brief: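 Male Swiss albino mice, 25–32 g, n=6/group, dosed by oral gavage (5 mL/kg) in 1% CMC; vehicle controls. Mice habituated 30 min in test cage. Writhing induced by 0.1 mL 1% acetic acid ip at 30 min post-dose. Abdominal contractions counted for 15 min from the 5th min after injection. % protection = (n−n0)/n × 100 using group mean writhes. Mean ± SEM, one-way ANOVA/Bonferroni.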
# Mus musculus [3] = assay: Antiinflammatory activity in Swiss Albino mouse assessed as inhibition of carrageenan-induced TNFalpha production in serum at 25 mg/kg, po administered 30 mins before carrageenan challenge after 30 mins by ELISA (reference value: 15.48 +/- 0.31 ng/ml); format: functional
# Mus musculus [4] = assay: Antiinflammatory activity in Swiss Albino mouse assessed as inhibition of carrageenan-induced IL-6 production in serum at 25 mg/kg, po administered 30 mins before carrageenan challenge after 30 mins by ELISA (reference value: 23.8 +/- 2.5 ng/ml); format: functional
# [5] = biological target: T1, Prostaglandin G/H synthase 1 (Ovis aries, UniProt P05979); assay: Inhibition of ovine COX1 using arachidonic acid as substrate assessed as conversion of PGH2 to PGF2alpha after 10 mins by EIA
# T1 sequence (P05979 whole entry): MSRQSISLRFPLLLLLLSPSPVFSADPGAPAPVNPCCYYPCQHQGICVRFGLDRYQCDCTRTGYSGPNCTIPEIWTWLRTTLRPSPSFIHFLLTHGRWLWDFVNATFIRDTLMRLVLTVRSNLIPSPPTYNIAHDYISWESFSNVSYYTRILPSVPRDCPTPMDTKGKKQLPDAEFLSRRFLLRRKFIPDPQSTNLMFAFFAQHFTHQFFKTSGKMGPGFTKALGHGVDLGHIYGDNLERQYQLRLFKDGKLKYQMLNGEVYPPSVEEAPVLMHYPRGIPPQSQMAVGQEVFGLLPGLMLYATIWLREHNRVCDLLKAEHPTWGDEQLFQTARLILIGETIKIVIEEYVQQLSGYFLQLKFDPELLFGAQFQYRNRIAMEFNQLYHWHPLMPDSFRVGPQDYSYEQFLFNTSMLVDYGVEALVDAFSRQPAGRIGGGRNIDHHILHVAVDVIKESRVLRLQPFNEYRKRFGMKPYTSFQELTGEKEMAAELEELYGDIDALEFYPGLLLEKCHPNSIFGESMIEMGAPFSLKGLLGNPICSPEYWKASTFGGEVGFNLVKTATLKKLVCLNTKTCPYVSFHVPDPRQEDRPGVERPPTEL
# Method in brief: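 Ovine COX-1 EIA kit: enzyme with heme and DMSO-dissolved sample in 0.1 M Tris-HCl pH 8, 5 mM EDTA, 2 mM phenol, preincubated 10 min at 37 °C; arachidonic acid added (final 100 µM), stopped after 2 min with HCl, SnCl2 reduction 5 min RT; PGF2α by EIA (18 h RT, Ellman's, 410 nm). IC50 versus untreated control incubations.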
Structure (SMILES),Activity (Mus musculus [1]) [%],Activity (Mus musculus [2]) [%],Activity (Mus musculus [3]) [ng/mL],Activity (Mus musculus [4]) [ng/mL],IC50 [5] [µM]
O=C1CC(Nc2ccccc2Nc2ccc(Cl)nn2)=NN1,11.2,33.4,13.2,21.4,–
CCOc1ccc(Nc2ccccc2NC2=NNC(=O)C2)nn1,10.2,18.2,12.4,22.4,–
NS(=O)(=O)c1ccc(Nc2ccc(Nc3ccccc3NC3=NNC(=O)C3)nn2)cc1,15.4,11.3,16.7,21.43,–
O=C1CC(Nc2ccccc2Nc2ccc(Nc3cccc([N+](=O)[O-])c3)nn2)=NN1,5.4,13.2,13.5,18.3,–
CN1CCN(c2ccc(Nc3ccccc3NC3=NNC(=O)C3)nn2)CC1,35.3,41.2,9.34,19.5,–
O=C1CC(Nc2ccccc2Nc2ccc(N3CCCCC3)nn2)=NN1,59.4,55.6,7.5,16.5,3.15
NC(=O)c1ccccc1Oc1ccc(Nc2ccccc2NC2=NNC(=O)C2)nn1,9.3,14.2,11.98,22.6,–
O=C1CC(Nc2ccccc2Nc2ccc(Nc3ccccc3Cl)nn2)=NN1,54.3,57.2,6.4,10.65,4.02
O=C1CC(Nc2ccccc2Nc2ccc(Nc3ccccc3F)nn2)=NN1,11.2,36.1,11.2,17.3,–
NC(=O)c1ccccc1Nc1ccc(Nc2ccccc2NC2=NNC(=O)C2)nn1,18.2,13.2,12.5,22.3,–
O=C([O-])Cc1ccccc1Nc1c(Cl)cccc1Cl.[Na+] [DICLOFENAC SODIUM],61.5,83.3,5.01,7.6,–
O=C1CC(Nc2ccccc2Nc2ccc(N3CCOCC3)nn2)=NN1,62.3,63.7,7.2,11.8,2.86
O=C1CC(Nc2ccccc2Nc2ccc(Nc3ccc(Cl)cc3)nn2)=NN1,35.4,68.3,7.12,9.76,4.46
